ChEMBL document CHEMBL4017492, “Discovery of a para-Acetoxy-benzyl Ester Prodrug of a Hydroxamate-Based Glutamate Carboxypeptidase II Inhibitor as Oral Therapy for Neuropathic Pain” (J Med Chem, 2017)
The source made the active and inactive calls. No cut-off for these calls is given here.

Legend:
Plasma [1] = assay: Metabolic stability in mouse plasma at 10 uM measured upto 60 mins by LC-MS/MS analysis; format: ADME, cell-free; conditions: 1 h
Summary of the method: (§1)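 Compounds at 10 μM spiked into mouse plasma and shaken at 37 °C. Triplicate aliquots taken at 0 and 60 min and quenched with 2 volumes of ice-cold acetonitrile containing losartan 5 μM as internal standard. Centrifuged and supernatant diluted with water. Parent loss and metabolites identified by LC–ESI-TOF on C18 using a formic acid/acetonitrile gradient and extracted-ion chromatograms.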

[2] = target: Glutamate carboxypeptidase 2 (Homo sapiens, UniProt Q04609); assay: Inhibition of recombinant human glutamate carboxypeptidase 2 (44 to 750 residues) overexpressed in Drosophila Schneider S2 cells using [3H]-NAAG/NAAG as substrate preincubated for 15 mins followed by substrate addition measured after 20 mins by liquid scintillation counting method
Glutamate carboxypeptidase 2, sequence (Q04609 whole entry, the tested form may be a part): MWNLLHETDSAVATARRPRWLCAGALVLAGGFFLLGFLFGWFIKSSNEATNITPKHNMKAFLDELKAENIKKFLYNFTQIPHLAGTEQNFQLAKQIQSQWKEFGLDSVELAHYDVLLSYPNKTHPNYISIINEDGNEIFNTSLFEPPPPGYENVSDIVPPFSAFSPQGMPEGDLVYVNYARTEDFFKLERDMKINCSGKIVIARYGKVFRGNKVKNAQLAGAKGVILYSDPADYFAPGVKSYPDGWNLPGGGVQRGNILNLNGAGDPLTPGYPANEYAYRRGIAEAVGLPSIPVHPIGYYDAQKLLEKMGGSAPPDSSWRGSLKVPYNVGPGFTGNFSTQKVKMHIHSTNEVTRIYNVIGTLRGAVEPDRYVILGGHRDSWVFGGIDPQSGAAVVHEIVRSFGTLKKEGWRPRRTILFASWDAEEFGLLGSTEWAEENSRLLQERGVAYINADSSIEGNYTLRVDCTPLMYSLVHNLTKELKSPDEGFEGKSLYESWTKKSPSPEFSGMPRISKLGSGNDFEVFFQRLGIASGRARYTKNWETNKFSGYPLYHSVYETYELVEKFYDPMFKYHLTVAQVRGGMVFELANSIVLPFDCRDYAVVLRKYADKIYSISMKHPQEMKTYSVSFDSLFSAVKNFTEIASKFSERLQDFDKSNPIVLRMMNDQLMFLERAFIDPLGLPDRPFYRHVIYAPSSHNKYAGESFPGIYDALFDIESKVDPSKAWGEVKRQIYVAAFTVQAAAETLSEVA
Summary of the method: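 Radioenzymatic assay. rhGCPII (30 ng/mL) preincubated with inhibitor at varying concentrations for 15 min at 37 °C in 20 mM Tris, 150 mM NaCl, pH 8.0. Started with 0.31 μM NAAG plus 15 nM 3H-NAAG and run 20 min. Stopped with phosphate/EDTA/β-mercaptoethanol, pH 7.4. Released glutamate separated by ion exchange and counted by scintillation. IC50 obtained from inhibition curves.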

Plasma [3] = assay: (§2) Prodrug conversion in CD1 mouse plasma assessed as 4-Carboxy-alpha-[3-(hydroxyamino)-3-oxopropyl]-benzenepropanoic acid formation at 10 mg/kg equiv of 4-Carboxy-alpha-[3-(hydroxyamino)-3-oxopropyl]-benzenepropanoic acid after 30 mins by LC-MS/MS analysis; format: ADME, organism-based; conditions: in vivo, 0.5 h
Summary of the method: (§3)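 Male CD-1 mice (25–30 g) given a single oral dose equivalent to 10 mg/kg of parent, in 50 mM HEPES-buffered saline at pH 7.4. Killed by pentobarbital at 30 min and blood taken by cardiac puncture into heparin. Plasma stored at −80 °C, then assayed for parent by LC-MS/MS on C18 with a formic acid/acetonitrile gradient. Mean ± SEM, n = 3.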

Plasma [4] = assay: as §2, with “analysis relative to 4-Carboxy-alpha-[3-(hydroxyamino)-3-oxopropyl]-benzenepropanoic acid alone” for “analysis”; format: ADME, organism-based; conditions: in vivo, 0.5 h; summary of the method: as §3
Rattus norvegicus [5] = assay: Effect on response latency to thermal stimulus in Sprague-Dawley rat at 4.6 mg/kg administered via oral gavage relative to vehicle-treated control; format: organism-based; conditions: in vivo
Summary of the method: (§4)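 Male Sprague–Dawley rats (200–250 g; n = 10–15 per group) with sciatic nerve loosely ligated (four 4.0 chromic gut ligatures, 1 mm apart). Testing began 10 days post-surgery. Plantar thermal stimulus (Hargreaves) applied to the hind paw, withdrawal latency read to 0.1 s. Dosed daily by oral gavage, and 1 h before each test session. Two sessions per week; compared with vehicle by Student's t-test.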

Plasma [6] = assay: Prodrug conversion in mouse plasma assessed as 4-Carboxy-alpha-[3-(hydroxyamino)-3-oxopropyl]-benzenepropanoic acid formation at 10 uM measured upto 60 mins by LC-MS/MS analysis; format: ADME, cell-free; conditions: 1 h; summary of the method: as §1
Rattus norvegicus [7] = assay: Analgesic activity in Sprague-Dawley rat assessed as reduction in chronic constriction injury induced hyperalgesic neuropathic pain on ligated side at 4.6 mg/kg/day administered via oral gavage measured upto 8 days relative to vehicle-treated control; format: functional, organism-based; summary of the method: as §4
Rattus norvegicus [8] = assay: Analgesic activity in Sprague-Dawley rat assessed as reduction in chronic constriction injury induced hyperalgesic neuropathic pain on ligated side at 100 mg/kg/day administered via oral gavage measured upto 8 days relative to vehicle-treated control; format: functional, organism-based
Summary of the method: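 Male Sprague–Dawley rats (200–250 g; n = 10–15 per group) received sciatic nerve constriction with four loose 4.0 chromic gut ligatures spaced 1 mm apart. Testing began 10 days after surgery. Dosing was daily by oral gavage, given 1 h before testing on test days. Hind-paw withdrawal latency to a plantar thermal stimulus (Hargreaves) was read to 0.1 s, with normal response within 15 s. Difference score was nonligated minus ligated latency. Sessions were twice weekly, and groups were compared by t-test versus control.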

Plasma [9] = assay: Drug metabolism in mouse plasma assessed as 2-(4-(ethoxycarbonyl)benzyl)-5-(hydroxyamino)-5-oxopentanoic acid formation at 10 uM measured after 60 mins by LC-MS/MS analysis; format: ADME, cell-free; conditions: 1 h; summary of the method: as §1
[10] = Prodrug conversion in Tris/NaCl buffer assessed as 4-Carboxy-alpha-[3-(hydroxyamino)-3-oxopropyl]-benzenepropanoic acid formation at pH 8
Summary of the method: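 Stability tested under the enzyme assay conditions: 30 min in aqueous buffer (20 mM Tris, 150 mM NaCl), pH 8.0.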

SMILES: O=C(CCC(Cc1ccc(C(=O)O)cc1)C(=O)O)NO (centres undefined)
- Stability (Plasma [1]): Stable
- IC50 [2]: 0.04 µM

SMILES: CCOC(=O)c1ccc(CC(CCC(=O)NOCc2ccc(OC(C)=O)cc2)C(=O)OCC)cc1 (centres undefined)
- Drug metabolism (Plasma [3]): Metabolite_Notdetected
- IC50 [2]: > 5 µM

SMILES: CC(=O)Oc1ccc(CONC(=O)CCC(Cc2ccc(C(=O)O)cc2)C(=O)O)cc1 (centres undefined)
- fold change (FC) (Plasma [4]): 5
- Activity (Rattus norvegicus [5]): Non-Toxic
- Drug metabolism (Plasma [6]): Metabolite_Detected
- Activity (Rattus norvegicus [7]): Active
- IC50 [2]: > 5 µM

SMILES: CC(=O)Oc1ccc(CONC(=O)CCC(Cc2ccc(C(=O)OCOC(=O)OC(C)C)cc2)C(=O)O)cc1 (centres undefined)
- fold change (FC) (Plasma [4]): 4
- Drug metabolism (Plasma [6]): Metabolite_Detected
- IC50 [2]: > 5 µM

SMILES: NCC1(CC(=O)O)CCCCC1
- Activity (Rattus norvegicus [8]): Active

SMILES: CCOC(=O)c1ccc(CC(CCC(=O)NOCc2ccc(OC(C)=O)cc2)C(=O)O)cc1 (centres undefined)
- Drug metabolism (Plasma [9]): Metabolite_Detected
- Drug metabolism (Plasma [6]): Metabolite_Notdetected
- Drug metabolism (Plasma [3]): Metabolite_Notdetected
- IC50 [2]: > 5 µM

SMILES: Cc1oc(=O)oc1CONC(=O)CCC(Cc1ccc(C(=O)O)cc1)C(=O)O (centres undefined)
- Drug metabolism [10]: Metabolite detected

SMILES: CC(=O)ONC(=O)CCC(Cc1ccc(C(=O)O)cc1)C(=O)O (centres undefined)
- IC50 [2]: > 5 µM
